Laboratory results taken from ChEMBL document CHEMBL4610011, “Bilobalide and PC12 cells: A structure activity relationship study” (Bioorg Med Chem, 2020).
The source made the active and inactive calls. The calls are words filed in the database; no cut-off is given here.

How the values were obtained:
PC-12 [1] = assay: Neuroprotective activity against amyloid beta (1 to 40 residues)-induced toxicity in rat PC12 cells at 0.26 ug/mL pretreated for 24 hrs followed by 1 uM amyloid beta (1 to 40 residues) challenge and measured after 24 hrs by WST-8 assay
PC-12 [2] = assay: Induction of cell proliferation in rat PC12 cells assessed as increase in cell viability at 0.26 ug/ml after 24 hrs in presence of 10 ng/ml NGF by WST-8 assay; format: functional, cell-based
Outline: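 PC12 cells were seeded at 2,000 cells/well on type I collagen and grown 24 h in DMEM with 10% FBS and 10% horse serum at 37 °C, 5% CO₂. They were then given 24 h in DMEM with 1% FBS, 1% horse serum and 10 ng/mL NGF plus substance, followed by 24 h without Aβ. Viability was read by 10% WST-8 for 1–2 h at A450, relative to 0.004% DMSO vehicle.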

PC-12 [3] = assay: Induction of neurite outgrowth in rat PC12 cells at 0.26 ug/ml incubated for 24 hrs by microscopic analysis; format: functional, cell-based
Outline: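 PC12 cells (2,000/well, collagen I) were treated for 24 h in DMEM with 1% FBS, 1% horse serum and 10 ng/mL NGF containing substance, then cultured 24 h in the same medium without Aβ. Cells were imaged by microscopy before the viability read-out. Cells with neurites equal to, twice, or more than twice the cell length were counted.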

Compound | Activity (PC-12 [1]) | Activity (PC-12 [2]) | Activity (PC-12 [3])
CC(C)(C)[C@]1(O)C[C@@H]2OC(=O)C[C@@]23C(=O)O[C@@H]2OC(=O)[C@H](O)[C@]213 | Active | Active | Active
CC(C)(C)[C@]1(O)C[C@@H]2OC(O)C[C@]2(CO)[C@@]12COC[C@@H]2O (stereo partly drawn) | inactive | Active | inactive
CC(C)(C)[C@@]12C[C@@H]3OC(=O)C[C@]3(C(=O)O1)[C@@]21[C@H](OC(=O)c2ccc(Br)cc2)OC(=O)[C@@H]1OC(=O)c1ccc(Br)cc1 | Active |  | Active
CC(C)(C)C1=C(C=O)[C@](CC(=O)OCc2ccccc2)(C(=O)OCc2ccccc2)C=C1 | Active |  | Active
CC(=O)O[C@@H]1OC(=O)[C@H](OC(C)=O)[C@]12[C@@]13CC(=O)O[C@H]1C[C@]2(C(C)(C)C)OC3=O | Active | Active | Active
